Assay outcomes from PubChem BioAssay.
NLRP3 yeast inh = NALP3 inflammasome inhibitors in reconstituted yeast, primary screen, luminescence, uHTS. Yeast reconstituted NLRP3/ASC/caspase-1, beta-gal luminescence, 24 h. inhibition, % at 10 µM. 330,000 tested, 0.39% active. AID 2825, 2010;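 active = inhibition of 50% or more; inactive = inhibition below 50%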;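 note: plate controls were induced DMSO wells for no effect and uninduced yeast grown without galactose for full effect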
ATG4B inh = ATG4B protease inhibitors, primary screen, biochemical, fluorescence, uHTS. Cysteine protease ATG4B (Homo sapiens), Q9Y4P1. ATG4B cleavage of LC3-PLA2, NBD-HPC fluorescence, 1 h. inhibition, % at 8.33 µM. 340,000 tested, 0.51% active. AID 504462, 2011; in the data active = inhibition above about 40%
Target sequence (Q9Y4P1 whole entry, looked up): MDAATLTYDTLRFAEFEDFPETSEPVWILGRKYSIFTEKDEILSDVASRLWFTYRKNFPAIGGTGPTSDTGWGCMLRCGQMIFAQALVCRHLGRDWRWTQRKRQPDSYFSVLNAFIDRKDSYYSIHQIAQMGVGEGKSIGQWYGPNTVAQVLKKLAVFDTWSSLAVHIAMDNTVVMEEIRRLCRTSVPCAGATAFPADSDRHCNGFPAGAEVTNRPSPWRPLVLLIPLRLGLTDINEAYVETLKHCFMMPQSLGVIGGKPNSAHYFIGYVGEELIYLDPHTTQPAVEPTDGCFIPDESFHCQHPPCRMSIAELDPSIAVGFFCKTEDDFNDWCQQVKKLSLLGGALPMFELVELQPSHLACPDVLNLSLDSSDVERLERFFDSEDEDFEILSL
UCH37 DUB inh = inhibitors of human UCH37 deubiquitinase, primary screen, biochemical, Ub-AMC cleavage, fluorescence | purified proteasome/UCH37 | inhibition, % (concentration not given with the values) | 330,000 tested, 0.33% active;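 active = mean inhibition over replicate wells above about 20%, limit read from the data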;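 note: 0% = compound-free wells with enzyme and 100% = wells lacking proteasome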
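Material: human UCH37 enzyme supplied as purified proteasome complex / Amount: 0.15 nM proteasome as dispensed / Buffer or medium: pH 7.4 Tris-HCl (50 mM) with ovalbumin, ATP-MgCl2, DTT / Times: preincubation 30 min, reaction 25 min, room temperature / Technique: AMC fluorescence from Ub-AMC cleavage, excitation 355 nm, emission 460 nm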
ALR H2O2 inh = inhibitors of human ALR sulfhydryl oxidase, primary screen, biochemical, H2O2 detection, HRP-luminol luminescence, single point; FAD-linked sulfhydryl oxidase ALR (Homo sapiens), P55789; purified ALR, DTT oxidation; inhibition, % (concentration not given with the values); 290,000 tested, 3.8% active; AID 485317, 2010;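 active = mean replicate inhibition above about 79%, with every replicate also reaching it, limit read from the data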
Target sequence (P55789 whole entry, looked up): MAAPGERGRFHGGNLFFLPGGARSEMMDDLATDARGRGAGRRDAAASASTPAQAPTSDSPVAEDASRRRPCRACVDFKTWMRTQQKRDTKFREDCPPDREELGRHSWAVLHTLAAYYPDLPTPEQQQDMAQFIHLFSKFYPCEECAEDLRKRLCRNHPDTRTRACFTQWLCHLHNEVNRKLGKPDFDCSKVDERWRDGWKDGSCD
Calb FLC = C. albicans growth inhibition with fluconazole, primary screen, CaCi-2 strain, Alamar Blue fluorescence. AID 1979, 2009. growth inhibition, % (no concentration beside the values). 300,000 tested, 0.57% active. C. albicans CaCi-2 + fluconazole, 48 h;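 active = growth inhibition above about 58% in most replicates, limit read from the data, passing the limit was not always enough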;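 note: all wells also contain fluconazole at 8 µg/ml as a sub-toxic cotreatment; 0% = median of DMSO wells and 100% = median of geldanamycin control wells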
NALP1 inh = NALP1 inflammasome inhibitors in reconstituted yeast, colorimetric, S. cerevisiae, triplicate retest; S. cerevisiae NALP1/ASC/caspase-1 growth, X-gal OD620, 72 h; inhibition, % at 10 µM; 280,000 tested, 0.61% active; in the data active = inhibition mostly above about 24%, no sharp cut-off; inactive = mostly below about 32%
Starred values were filed as active, the others as inactive; . = no result given; ! = not confirmed by another sample. In the library only some 4.8% were active in any assay of this set; here they are far more common.

SMILES	NLRP3 yeast inh	ATG4B inh	UCH37 DUB inh	ALR H2O2 inh	Calb FLC	NALP1 inh
COc1ccc(Br)cc1C=NNC(=O)c1ccco1	.	.	4	.	.	.
Brc1ccc2c(c1)OCCOCCOc1cc(Br)ccc1OCCOCCOCCO2	36	-2	4	-9	3	50
Cc1ccc(CNC(=O)CS(=O)Cc2nc(-c3ccccc3Cl)oc2C)cc1 (configuration not stated)	8	-4	4	95*	-2	10
Cc1ccc(CC(=O)O/N=C(\N)Cc2ccc([N+](=O)[O-])cc2)cc1	33	-8	6	35	-21	19
O=c1cc(O)c2sc(Nc3ccc(F)cc3)nc2[nH]1	-3	0	.	57	-26	31
Cn1c(=O)c2ncn(CC(=O)NN=Cc3ccco3)c2n(C)c1=O	.	.	0	.	.	.
CC(=NOCc1ccccc1)c1c(O)cc(C(C)C)n(-c2ccccc2)c1=O	.	.	-3	.	.	.
CC(C)c1c(O)nc(SCc2ccccc2)[nH]c1=O	7	-1	2	-47	3	8
C=C(C)C(=O)Nc1nnc(-c2ccccc2C)s1	.	-6	3	.	.	-8
COCCNC(=O)COC(=O)CSCc1nc2ccccc2s1	10	-1	-1	98*	-6	7
Cc1c(N2C(=O)/C(=C/C3CC=CCC3)SC2=S)c(=O)n(-c2ccccc2)n1C (configuration not stated)	19	7	5	98*	0	.
Nn1c(-c2ccco2)n[nH]c1=S	20	2	5	1	-1	6
O=S(=O)(Nc1ccc(O)c2ccccc12)c1cccs1	28	-7	2	99*	38	16
Cc1[nH]nc2c1C(c1ccoc1)C(C#N)=C(N)O2 (configuration not stated)	-7	3	3	.	-3	.
O=C(CSc1ccccc1)NN=Cc1ccccc1O	.	.	-2	.	.	.
CCN(CC)c1ccc(CNc2nnnn2C)cc1	9	1	4	99*	-5	8
O=C(Nc1nnc(SCc2ccc(Cl)cc2)s1)c1cnccn1	17	9	3	0	80*	19
Cc1c(OCC(=O)NCC(O)c2ccccc2)ccc2c(-c3ccccc3)cc(=O)oc12 (configuration not stated)	12	-14	-1	-26	81*	15
COc1cccc(OCC(=O)Nc2cc(NC(=O)COc3cccc(OC)c3)cc(C(=O)O)c2)c1	19	-11	2	99*	4	2
CC(C)c1ccc(NC2CCCN(C(=O)c3ccccc3-c3ncc[nH]3)C2)cc1 (configuration not stated)	6	-6	3	88*	-26	-18
CC(C)Oc1ccc(Br)cc1C(=O)NN=Cc1c[nH]c2ccccc12	.	.	-8	.	.	.
CC(=NNC(=O)c1nc2ccccn2c1C)c1cc2ccccc2o1	.	.	9	.	.	.
NC(=O)c1cc2ccccc2oc1=NNC(=O)c1ccccc1	.	.	6	.	.	.
CCCCc1nn2c(N)c(/C=C3\C=Nc4ccccc43)c(=O)nc2s1	13	16	-29	38	19	20
COc1cc(C=Nn2c(C3CCCCC3)n[nH]c2=S)cc(Br)c1O	.	.	1	.	.	.
SMILES	NLRP3 yeast inh	ATG4B inh	UCH37 DUB inh	ALR H2O2 inh	Calb FLC	NALP1 inh
O=C1Nc2ccccc2N=C(c2ccccc2)c2ccccc21	33	4	2	83*	-5	7
COc1cccc(C(=O)N2CCCC(Nc3ccc(C)c(C)c3)C2)c1 (configuration not stated)	8	3	0	98*	-2	18
CCOC(=O)N1CCC(NC(=O)CS(=O)Cc2nc(-c3ccc(Cl)cc3)oc2C)CC1 (configuration not stated)	-7	-1	1	99*	3	4
COc1ccc(C(CC(=O)N2CCCC2)c2c(OC)cc(OC)c3ccc(=O)oc23)cc1 (configuration not stated)	-7	-12	-39	-9	3	10
Cc1ccc(/C=[N+](\[O-])c2ccc(N(C)C)cc2)c2nsnc12	27	0	4	.	97*	-6
N#Cc1c(SCC(=O)Nc2nc3ccc(Br)cc3s2)sc2c(O)cc(=O)[nH]c12	15	17	.	99*	16	12
CCCc1nnc(NC(=O)CC(=O)Nc2ccccc2C(=O)O)s1	15	1	-1	.	-1	40*
Nc1nonc1-n1nnc(C(=O)NN=Cc2ccccc2Cl)c1COc1ccc(F)cc1	.	.	4	.	.	.
CCCc1cc(C(=O)NC2CCCCC2)no1	20	-7	0	.	-8	29
CC(=NNC(=S)NCc1ccccc1)c1ccc(Cl)s1	.	.	5	.	.	.
C=CCn1c(C)csc1=Nc1ccccc1C	14	3	3	99*	-8	9
CC(=O)NN=C(c1ccccc1)C(O)c1ccccc1 (configuration not stated)	.	.	2	.	.	.
CN(C(=S)Nc1ccc(SC(F)F)cc1)c1ccc(O)cc1	6	-1	2	81*	1	.
CCOC(=O)C1(C)NC(c2ccc(O)cc2)C2C(=O)N(c3ccccc3)C(=O)C21 (configuration not stated)	10	2	0	-5	-9	2
CCCc1nn2c(N)c(/C=C3\C=Nc4ccccc43)c(=O)nc2s1	11	-2	-2	92*!	5	17
Nc1ccc(Br)c2cccnc12	14	1	25*	-10	5	-9
Cc1cc(Br)ccc1OCC(=O)NNC(=O)C(=O)Nc1ccccc1	-3	8	1	-21	89*	23
Cc1ccc(C(=O)NC(=O)OCCn2c(C)cnc2[N+](=O)[O-])cc1	-19	-1	4	.	88*	-1
CCCCN(Cc1ccccc1)C(=O)C1CCN(S(=O)(=O)c2c(C)noc2C)CC1	4	-7	2	-2	-4	37*
COc1ccccc1-n1c(SCC(=O)N2CCOCC2)nc(O)cc1=O	24	6	5	-3	-5	-1
COc1ccc(-c2nnc(NC(=O)c3ccc(F)cc3)o2)cc1	19	2	5	22	92*	10
C/C(=N/NC(=O)CSc1nc2ccccc2n1C)c1ccc(O)cc1	15	-4	.	99*	-8	15
